Results published in ChEMBL document CHEMBL3871280, “Bis(N-amidinohydrazones) and N-(amidino)-N'-aryl-bishydrazones: New classes of antibacterial/antifungal agents” (Bioorg Med Chem, 2017).
Activity calls are given as the source filed them. The rule behind the calls is not given here.

Key:
[1] = Antifungal activity against fluconazole/itraconazole/voriconazole-susceptible Candida albicans ATCC 2876; format: functional
[2] = tested on: Listeria monocytogenes; experiment: Ratio of MIC for Listeria monocytogenes ATCC 19115 after and before 15 serial passages at 0.5 times MIC; format: functional
Summary of the method: (§1)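 Multi-step resistance selection with serial sub-culture of bacteria at sub-inhibitory compound concentrations for 15 passages. MIC was redetermined after each passage to follow any increase over the starting value. Amikacin was run in parallel as reference.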

[3] = Antifungal activity against fluconazole/itraconazole/voriconazole-resistant Candida albicans ATCC 10231; format: functional
[4] = Antibacterial activity against Salmonella enterica ATCC 14028; format: functional
[5] = tested on: Staphylococcus aureus; experiment: Ratio of MIC for methicillin-resistant Staphylococcus aureus after and before 15 serial passages at 0.5 times MIC; format: functional; summary of the method: as §1
[6] = Cytotoxicity against human A549 cells assessed as reduction in cell survival; format: toxicity, cell-based
[7] = tested on: Pseudomonas aeruginosa; experiment: Ratio of MIC for Pseudomonas aeruginosa ATCC 27853 after and before 15 serial passages at 0.5 times MIC; format: functional; summary of the method: as §1
[8] = tested on: Bacillus subtilis; experiment: Antibacterial activity against Bacillus subtilis 168; format: functional; conditions: subsp. subtilis str. 168
[9] = Antifungal activity against fluconazole/itraconazole/voriconazole-susceptible Candida albicans ATCC 2310; format: functional
[10] = Cytotoxicity against human BEAS2B cells assessed as reduction in cell survival; format: toxicity, cell-based; conditions: beas-2b
[11] = tested on: Enterococcus; experiment: Ratio of MIC for vancomycin-resistant Enterococcus after and before 15 serial passages at 0.5 times MIC; format: functional; summary of the method: as §1
[12] = Antifungal activity against fluconazole/itraconazole/voriconazole-resistant Candida albicans ATCC 1237; format: functional
[13] = tested on: Candida albicans; experiment: Antifungal activity against Candida albicans ATCC 1003; format: functional
[14] = tested on: Pseudomonas aeruginosa; experiment: Antibacterial activity against Pseudomonas aeruginosa ATCC 27853; format: functional
[15] = tested on: Acinetobacter baumannii; experiment: Antibacterial activity against Acinetobacter baumannii ATCC 19606; format: functional
[16] = tested on: Candida albicans; experiment: Induction of intracellular ROS production in Candida albicans ATCC 10231 at 1 to 2 times MIC after 1 hr by DCFH-DA probe based fluorescence microscopic analysis; format: functional, cell-based
Summary of the method: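 C. albicans ATCC 10231 was exposed for 1 h at 35 °C, with untreated cells as negative control and 1 mM H2O2 as positive control. Cells were then stained with DCFH-DA (20 μg/mL), and intracellular ROS was read by fluorescence microscopy.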

[17] = tested on: Listeria monocytogenes; experiment: Antibacterial activity against Listeria monocytogenes ATCC 19115; format: functional
[18] = tested on: Escherichia coli; experiment: Antibacterial activity against Escherichia coli MC1061; format: functional
Summary of the method: (§2)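 Values were set in μM and converted to μg/mL for presentation. Amikacin, ampicillin and ofloxacin served as positive controls.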

[19] = tested on: Staphylococcus aureus; experiment: Antibacterial activity against methicillin-resistant Staphylococcus aureus; format: functional; summary of the method: as §2
[20] = Antifungal activity against fluconazole/itraconazole/voriconazole-resistant Candida albicans ATCC 64124; format: functional
[21] = Antifungal activity against fluconazole/itraconazole/voriconazole-resistant Candida albicans ATCC 90819; format: functional
[22] = tested on: Enterobacter cloacae; experiment: Antibacterial activity against Enterobacter cloacae ATCC 13047; format: functional; conditions: subsp. cloacae ATCC 13047
[23] = tested on: Candida albicans; experiment: Ratio of MIC for Candida albicans ATCC 10231 after and before 13 serial passages at 0.5 times MIC; format: functional
[24] = tested on: Klebsiella pneumoniae; experiment: Antibacterial activity against Klebsiella pneumoniae ATCC 27736; format: functional
[25] = tested on: Mycolicibacterium smegmatis; experiment: Antimycobacterial activity against Mycobacterium smegmatis MC2 155; format: functional; conditions: str. MC2 155; summary of the method: as §2
[26] = tested on: Enterococcus; experiment: Antibacterial activity against vancomycin-resistant Enterococcus; format: functional; summary of the method: as §2
[27] = tested on: Enterococcus; experiment: Antibacterial activity against vancomycin-resistant Enterococcus at 0.5 times MIC after […] serial passages; format: functional; summary of the method: as §1
[28] = tested on: Listeria monocytogenes; experiment: Antibacterial activity against Listeria monocytogenes ATCC 19115 at 0.5 times MIC after […] serial passages; format: functional; summary of the method: as §1

| Compound | MIC [1] [µM] | fold change (FC) [2] | MIC [3] [µM] | MIC [4] [µM] | fold change (FC) [5] | IC50 [6] [µg/mL] | MIC [8] [µM] | MIC [9] [µM] | IC50 [10] [µg/mL] | fold change (FC) [11] | MIC [12] [µM] | MIC [13] [µM] | MIC [14] [µM] | MIC [15] [µM] | MIC [17] [µM] | MIC [18] [µM] | MIC [20] [µM] | MIC [21] [µM] | MIC [22] [µM] | MIC [24] [µM] | also measured |
| --- | --- | --- | --- | --- | --- | --- | --- | --- | --- | --- | --- | --- | --- | --- | --- | --- | --- | --- | --- | --- | --- |
| C/C(=N\NC(=N)N)c1ccc2c(c1)Cc1cc(/C(C)=N/NC(=N)N)ccc1-2.Cl.Cl | 2.3 | 1 | 2.3 to 4.6 | 3.9 | 1 | 2.5 | 7.8 | 2.3 | 1.8 | 1 | 4.6 | 2.3 | 1 to 2 | 500 | < 0.5 | 500 | 2.3 | 4.6 | 500 | 31.3 to 62.5 | fold change (FC) [7]: 1; Activity [16]: Active; MIC [19]: 1 to 2 µM; fold change (FC) [23]: 2 |
| C/C(=N\NC(=N)N)c1ccc(CCc2ccc(/C(C)=N/NC(=N)N)cc2)cc1.Cl.Cl | 8.6 | 8 | 17.3 | > 500 | 4 - 16 | 2.9 | > 500 | 69.3 | 1.8 | 16 | 34.6 | 34.6 | > 500 | > 500 | 1 | > 500 | > 69.3 | 17.3 | > 500 | > 500 | MIC [25]: 1 µM; MIC [19]: 1 to 2 µM; MIC [26]: 1 µM |
| Cl.N=C(N)N/N=C/c1ccc(-c2ccc(/C=N/Nc3ccccc3Cl)cc2)cc1 | 4.6 | – | 4.6 | > 500 | – | 2.8 | > 500 | 4.6 | 2.3 | – | 9.2 | 4.6 | > 500 | > 500 | 1 to 2 | > 500 | 9.2 | 4.6 | > 500 | > 500 | MIC [25]: 3.9 µM; Activity [16]: Active; Activity [27]: Active; Activity [28]: Active |
